Data on 32 compounds can be found in article PMC9729583 (Antiviral Research, 2022).

For data set [1], the system named is mNG-SARS-CoV-2. The data set can be described thus: microbe, parasite or virus in culture. The following applies: for % Inhibition: 50 µM; for inhibition at 50 µM: Severe acute respiratory syndrome coronavirus 2, Calu-3. The class given is cell-based.
Data set [2] concerns mNG-SARS-CoV-2. The data set is described as follows: microbe, parasite or virus in culture. The class given is cell-based.
For another data set, the system named is Calu-3 cells. The data set can be described thus: PrestoBlue cytotoxicity assay. In kind it is cell-based, human. As to conditions: Calu-3, 48 h incubation. Summed up:
(§1)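 Calu-3 cells were grown per ATCC recommendations and seeded in 96-well plates. After 24 h, medium was replaced with serially diluted test compound for 48 h. Cells were then incubated 2 h with 5% PrestoBlue and fluorescence read at ex 555/em 585 nm. Viability was expressed as % of vehicle-treated cells. At least three independent experiments were run.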

The next data set relates to SARS-CoV-2 Omicron BA.1. The data set is described as follows: dose-response against SARS-CoV-2 Omicron BA.1 in Calu-3 cells. In kind it is cell-based.
The test system of data set [3] is wild-type SARS-CoV-2. As to conditions: cited from earlier work.
The subject of data set [4] is mNG-SARS-CoV-2. The data set is described as follows: microbe, parasite or virus in culture. In kind it is cell-based. This is another data set of the same source.
Data set [5] has as its system wild-type SARS-CoV-2. The following applies: Huh-7.5 cells ref Dittmar et al., 2021; cited from earlier work.
Data set [6] can be described thus: PrestoBlue cytotoxicity assay. The class given is cell-based, human. The following applies: human, Calu-3 cells. An outline of the steps:
as §1

In another data set the target is 3CLpro (Severe acute respiratory syndrome coronavirus 2, UniProt P0DTD1). The data set is described as follows: 3CLpro enzymatic assay. The class given is biochemical, SARS-CoV-2. The following applies: data not shown.
Where [7] appears, read: Severe acute respiratory syndrome coronavirus 2, Calu-3, read-out: BA.1 (EC50) Nuc, Calu-3, nucleocapsid staining.
The mark [8] stands for this setting: Severe acute respiratory syndrome coronavirus 2, Calu-3, read-out: BA.1 (EC50) dsRNA, Calu-3, dsRNA staining.
Where [9] appears, read: Severe acute respiratory syndrome coronavirus 2, Calu-3.

Read-outs that look alike come from different tables or passages of the source.

The term % Inhibition denotes the change of the read-out against control, counted positive when it falls. The EC50 is the concentration needed to bring the measured effect to its halfway point. Usually CC50 stands for the concentration at which the toxic effect on the cells reaches its halfway point. The low end stands for greater toxicity to the cells, the high end for lower toxicity to the cells. For the compound 2-butylchrysin, the “% Inhibition” value with mNG-SARS-CoV-2 [1] worked out at 95%. The compound also returned an EC50 in the data set on mNG-SARS-CoV-2 [2] of 18 µM. Besides, the CC50 in the data set on Calu-3 cells is > 100 µM.
For the compound `CC(C)=CCc1cc([C@@H]2CC(=O)c3c(O)cc(O)c(CC=C(C)C)c3O2)cc(CC=C(C)C)c1O` [5-hydroxysophoranone], the “% Inhibition” value in the data set with mNG-SARS-CoV-2 [1] is 100%. For the same compound, the EC50 with mNG-SARS-CoV-2 [2] stood at 20.2 µM. Further, the CC50 in the data set on Calu-3 cells is > 100 µM.
The corresponding values for `COc1cc([C@H]2OC[C@]3(O)[C@@H](c4ccc(O)c(OC)c4)OC[C@H]23)ccc1O` [8-hydroxypinoresinol] are 82%, 24.4 µM and > 100 µM.
As to `N[C@H](CNc1nc(-c2ccncc2)nc2sc3c(c12)CCCC3)Cc1ccccc1` [CRT0066854], the EC50 stood at 0.3 µM in the data set on SARS-CoV-2 Omicron BA.1 (read-out: BA.1 (EC50) Nuc, Calu-3, nucleocapsid staining) and 0.1 µM in the data set on SARS-CoV-2 Omicron BA.1 (read-out: BA.1 (EC50) dsRNA, Calu-3, dsRNA staining).
As to `CC(C)C[C@H](NC(=O)OCc1ccccc1)C(=O)N[C@@H](CC1CCNC1=O)C(O)S(=O)(=O)O` (stereo partly drawn) [GC376], the EC50 in the data set on mNG-SARS-CoV-2 [2] was 0.475 µM; with wild-type SARS-CoV-2 [3] (Vero E6 cells ref Dampalla et al., 2021) it was 0.23 µM; with wild-type SARS-CoV-2 [3] (Vero E6 cells ref Fu et al., 2020), 0.7 µM.
For `Cn1c2ccccc2c2c3c(c4c5ccccc5n(CCC#N)c4c21)CNC3=O` [Gö6976], the “effect on SARS-CoV-2 BA.1 infection” value in the data set on SARS-CoV-2 Omicron BA.1 was “dramatic increase in susceptibility of cells to SARS-CoV-2 BA.1”.
On to `COc1ccc2c(c1)c(C1=C(c3c[nH]c4ccccc34)C(=O)NC1=O)cn2CCCN(C)C` [Gö6983], for which the “effect on SARS-CoV-2 BA.1 infection” value in the data set with SARS-CoV-2 Omicron BA.1 is listed as “dramatic increase in susceptibility of cells to SARS-CoV-2 BA.1”.
On to `C/C=C(/C)C(=O)O[C@H]1C(C)=C[C@]23C(=O)[C@@H](C=C(CO)[C@@H](O)[C@]12O)[C@H]1[C@@H](C[C@H]3C)C1(C)C` [PEP 005], for which the EC50 in the data set on SARS-CoV-2 Omicron BA.1 (setting [7]) came out at 0.7 µM; with SARS-CoV-2 Omicron BA.1 (setting [8]), 1.5 µM.
Regarding `CCC(CC)COC(=O)[C@H](C)N[P@](=O)(OC[C@H]1O[C@@](C#N)(c2ccc3c(N)ncnn23)[C@H](O)[C@@H]1O)Oc1ccccc1` [RDV, remdesivir], the EC50 is 0.0036 µM in the data set on mNG-SARS-CoV-2 [4] (Severe acute respiratory syndrome coronavirus 2, Huh-7.5.1, read-out: EC50 (mNG)); 0.0076 µM in the data set with mNG-SARS-CoV-2 [4] (Severe acute respiratory syndrome coronavirus 2, Huh-7.5.1, read-out: EC50 (nucleocapsid staining)); 0.002 µM in the data set on wild-type SARS-CoV-2 [5].
The inhibition is how much of the control response was suppressed. As to `CC1(C)C=Cc2c(cc3occ(-c4ccc(O)cc4)c(=O)c3c2O)O1` [alpinumisoflavone], at 50 µM the inhibition in the data set with mNG-SARS-CoV-2 [1] was 100%. Besides, the CC50 at 48 h in data set [6] is > 100 µM.
Regarding `C[C@@H]1CC[C@@]2(OC1)O[C@H]1C[C@H]3[C@@H]4CC[C@@H]5CC(=O)CC[C@]5(C)[C@H]4CC(=O)[C@]3(C)[C@@]1(O)[C@@H]2C` [asparacemosone B], the “% Inhibition” value with mNG-SARS-CoV-2 [1] was 83%. The compound further registered an EC50 in the data set with mNG-SARS-CoV-2 [2] of 4.04 µM. In the data set with Calu-3 cells, the CC50 is > 100 µM.
As for `CCC/C=C/C=C/C(=O)O[C@H]1/C(=C/C(=O)OC)C[C@H]2C[C@H]([C@@H](C)O)OC(=O)C[C@H](O)C[C@@H]3C[C@H](OC(C)=O)C(C)(C)[C@](O)(C[C@@H]4C/C(=C/C(=O)OC)C[C@H](/C=C/C(C)(C)[C@]1(O)O2)O4)O3` [bryostatin, bryostatin-1], the EC50 was 0.222 µM in the data set with SARS-CoV-2 Omicron BA.1 (setting [7]) and 0.523 µM with SARS-CoV-2 Omicron BA.1 (setting [8]).
With `CC(=O)O[C@H]1CC[C@]2(C)[C@H]3CC[C@]4(C)Oc5cc(C)oc(=O)c5C[C@H]4[C@]3(C)CC[C@H]2C1(C)C` [chevalone B], the “% Inhibition” value with mNG-SARS-CoV-2 [1] is listed as 95%. In addition, the EC50 in the data set with mNG-SARS-CoV-2 [2] came to 4.47 µM. For the same compound, the CC50 in the data set with Calu-3 cells is > 100 µM.
Take `CC(=O)O[C@H]1CC[C@]2(C)[C@H]3CC[C@]4(C)Oc5oc(C)cc(=O)c5C[C@H]4[C@]3(C)CC[C@H]2C1(C)C` [chevalone C]: in the data set on mNG-SARS-CoV-2 [1], the “% Inhibition” value is on record as 100%. This compound also showed an EC50 with mNG-SARS-CoV-2 [2] of 4.14 µM. The compound also showed a CC50 in the data set on Calu-3 cells of 93 µM.
On to `O=c1cc(-c2ccccc2)oc2cc(O)cc(O)c12` [chrysin], for which 50 µM produced 99% inhibition in the data set on mNG-SARS-CoV-2 [1]. In the data set with mNG-SARS-CoV-2 [2] (setting [9]), this compound showed an EC50 of 18.8 µM. Further, the CC50 at 48 h in [6] is > 100 µM.
`CC(C)=CCC[C@](C)(O)[C@H]1CC[C@]2(C)[C@@H]1CC[C@@H]1[C@@]3(C)CCC(=O)C(C)(C)[C@@H]3CC[C@]12C` [dipterocarpol] yielded an inhibition at 50 µM with mNG-SARS-CoV-2 [1] of 99%. Also, the EC50 in the data set with mNG-SARS-CoV-2 [2] is 3.05 µM. For the same compound, in data set [6], the CC50 at 48 h was > 100 µM.
For the compound `CC(C)=CCc1cc(-c2coc3c(CC=C(C)C)c(O)ccc3c2=O)ccc1O` [erysubin F], 50 µM produced 100% inhibition in the data set with mNG-SARS-CoV-2 [1]. For the same compound, in the data set with mNG-SARS-CoV-2 [2] (setting [9]), the midpoint of the response, the EC50, lay at 45.6 µM. Moreover, the CC50 at 48 h in data set [6] is > 100 µM.
The compound `C=CC(C)(C)c1[nH]c2ccccc2c1-c1c(O)c(OC)c2c(c1OC)O[C@H]1Nc3ccccc3[C@@]21O` [giluterrin] showed an EC50 in the data set with mNG-SARS-CoV-2 [2] of 5.44 µM. In the data set on Calu-3 cells, it took 72 µM to reach half-maximal cytotoxicity (CC50).
Turning to `CC1(O)O[C@@H](n2c3ccccc3c3c4c(c5c6ccccc6[nH]c5c32)CNC4=O)C[C@@H](N)[C@H]1O` (stereo partly drawn) [holyrine B], at 3CLpro, the “activity against 3CLpro” value was “neither holyrine A nor B presented activity against 3CLpro”.
For `C=C1C[C@@]23CC[C@H]4[C@@](C)(CCC[C@@]4(C)C(=O)O)[C@@H]2CC[C@@H]1C3` [kaur-16-en-18-oic acid], the “% Inhibition” value in the data set on mNG-SARS-CoV-2 [1] turned out to be 100%. The compound further gave an EC50 in the data set on mNG-SARS-CoV-2 [2] of 15.1 µM. Besides, the half-maximal cytotoxic concentration (CC50) in the data set on Calu-3 cells was > 100 µM.
As to `CC(C)=CCC/C(C)=C/Cc1c(O)cc2oc3c(O)cccc3c(=O)c2c1O` [mangostinone], the inhibition at 50 µM with mNG-SARS-CoV-2 [1] worked out at 92%. In the data set on mNG-SARS-CoV-2 [2], this compound registered an EC50 of 27.9 µM. Further, the CC50 at 48 h in data set [6] is > 100 µM.
Turning to `Cc1cc(O)c(C=O)c2c1C(=O)Oc1c(cc3c(c1C)C(=O)CC(C)(C)O3)O2` [mollicellin B], at 50 µM the inhibition with mNG-SARS-CoV-2 [1] was 100%. In addition, the EC50 in the data set on mNG-SARS-CoV-2 [2] is 6.79 µM. In addition, the cytotoxic concentration (CC50) at 48 h in data set [6] was > 100 µM.
In the data set on mNG-SARS-CoV-2 [1], `COc1c2ccoc2c(OCC=C(C)C)c2oc(=O)ccc12` [phellopterin] registered an inhibition at 50 µM of 96%. Also, in the data set with mNG-SARS-CoV-2 [2], the response was half-maximal at 6.35 µM (EC50). This compound showed a CC50 at 48 h in data set [6] of 93 µM.
Take `CC(=O)O[C@@]12C[C@@H](C)[C@@]3(O)[C@@H](C=C(CO)C[C@]4(O)C(=O)C(C)=C[C@@H]34)[C@@H]1C2(C)C` [prostratin]: the EC50 in the data set on SARS-CoV-2 Omicron BA.1 (setting [7]) came to 11.6 µM; with SARS-CoV-2 Omicron BA.1 (setting [8]), 5 µM.
With `C=C1C[C@H]2[C@@](C)(C(=O)C(O)=C3C(C)(C)C(=O)CC[C@@]32C)[C@@H]2C(=O)O[C@@](C)(C(=O)OC)C(=O)[C@@]12C` [terretonin A], the inhibition at 50 µM with mNG-SARS-CoV-2 [1] was determined as 82%. The EC50 with mNG-SARS-CoV-2 [2] was found to be 7.31 µM. In addition, the CC50 at 48 h in data set [6] is > 100 µM.
Consider `COc1cc(-c2cc3c(c(=O)o2)C[C@]2(O)[C@@]4(C)C(=O)C=CC(C)(C)[C@]4(O)CC[C@@]2(C)O3)cc(OC)c1OC` [territrem B], for which at 50 µM the inhibition in the data set with mNG-SARS-CoV-2 [1] was 100%. In the data set on mNG-SARS-CoV-2 [2], this compound returned a 50% effective concentration (EC50) of 6.64 µM. In [6], the CC50 at 48 h was > 100 µM.
For acetyl hyrtiosal, the “% Inhibition” value with mNG-SARS-CoV-2 [1] was determined as 97%. Further, a half-maximal response in the data set with mNG-SARS-CoV-2 [2] (EC50) required 1.97 µM. Moreover, the 50% cytotoxic concentration (CC50) in the data set on Calu-3 cells was > 100 µM.
The corresponding values for artahongkongene B are 81%, 22 µM and > 100 µM.
Taken in the same sequence, the figures for asparacemosone A were 95%, 20.7 µM and > 100 µM.
Taken in the same sequence, the figures for crotonolide F were 97%, 8.21 µM and > 100 µM.
Regarding knecorticosanone G, in the data set on mNG-SARS-CoV-2 [1], the “% Inhibition” value turned out to be 100%. The same compound came in with an EC50 in the data set on mNG-SARS-CoV-2 [2] of 3.5 µM. Also, the CC50 in the data set on Calu-3 cells was > 100 µM.
The corresponding values for piperbonin A are 100%, 3.61 µM and > 100 µM.
